Columns and labels:
Format in all cases: functional
[1] = tested on: NCI-H522; experiment: Growth inhibition of human NCI-H522 cells assessed as cell growth at 10 uM after 48 hrs by sulforhodamine B assay; details: NCI-H522, 48 h, read-out: Activity
[2] = tested on: MDA-MB-435; experiment: Growth inhibition of human MDA-MB-435 cells assessed as cell growth at 10 '-5 M after 48 hrs by sulforhodamine B assay; details: MDA-MB-435, 48 h, read-out: Activity
[3] = tested on: KM12; experiment: Growth inhibition of human KM12 cells assessed as growth inhibition at 10 uM after 48 hrs by sulforhodamine B assay; details: KM12, 48 h, read-out: GI
[4] = Growth inhibition of human EKVX cells assessed as cell growth at 10 '-6 M after 48 hrs by sulforhodamine B assay; details: read-out: Activity
[5] = tested on: BT-549; experiment: Growth inhibition of human BT549 cells assessed as growth inhibition at 10 uM after 48 hrs by sulforhodamine B assay; details: BT-549, 48 h, read-out: GI
How it was run: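 Percent growth inhibition from the single 10^-5 M NCI-60 screen, reported as 100 minus growth percent. Growth percent was measured after 48 h drug exposure at 37 °C, 5% CO2, using TCA fixation, SRB staining and absorbance at 515 nm, against untreated controls and time-zero plates.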

[6] = tested on: SN12C; experiment: Growth inhibition of human SN12C cells after 48 hrs by sulforhodamine B assay
[7] = tested on: HT-29; experiment: Growth inhibition of human HT-29 cells assessed as cell growth at 10 '-5 M after 48 hrs by sulforhodamine B assay; details: HT-29, 48 h, read-out: Activity
[8] = tested on: UACC-257; experiment: Growth inhibition of human UACC257 cells assessed as cell growth at 10 '-8 M after 48 hrs by sulforhodamine B assay; details: UACC-257, 48 h, read-out: Activity
[9] = tested on: PC-3; experiment: Growth inhibition of human PC3 cells assessed as cell growth at 10 '-5 M after 48 hrs by sulforhodamine B assay; details: PC-3, 48 h, read-out: Activity
[10] = tested on: OVCAR-3; experiment: Growth inhibition of human OVCAR3 cells assessed as cell growth at 10 '-6 M after 48 hrs by sulforhodamine B assay; details: OVCAR-3, 48 h, read-out: Activity
[11] = tested on: HCT-15; experiment: Growth inhibition of human HCT15 cells assessed as cell growth at 10 '-4 M after 48 hrs by sulforhodamine B assay; details: HCT-15, 48 h, read-out: Activity
[12] = tested on: NCI-H522; experiment: Growth inhibition of human NCI-H522 cells assessed as cell growth at 10 '-6 M after 48 hrs by sulforhodamine B assay; details: NCI-H522, 48 h, read-out: Activity
[13] = tested on: SF-268; experiment: Growth inhibition of human SF268 cells assessed as cell growth at 10 '-4 M after 48 hrs by sulforhodamine B assay; details: SF-268, 48 h, read-out: Activity
[14] = tested on: NCI-H522; experiment: Growth inhibition of human NCI-H522 cells assessed as cell growth at 10 '-5 M after 48 hrs by sulforhodamine B assay; details: NCI-H522, 48 h, read-out: Activity
[15] = tested on: MDA-MB-435; experiment: Growth inhibition of human MDA-MB-435 cells assessed as cell growth at 10 '-4 M after 48 hrs by sulforhodamine B assay; details: MDA-MB-435, 48 h, read-out: Activity
[16] = tested on: OVCAR-8; experiment: Growth inhibition of human OVCAR8 cells assessed as cell growth at 10 '-5 M after 48 hrs by sulforhodamine B assay; details: OVCAR-8, 48 h, read-out: Activity
[17] = tested on: A498; experiment: Growth inhibition of human A498 cells assessed as cell growth at 10 '-7 M after 48 hrs by sulforhodamine B assay; details: A498, 48 h, read-out: Activity
How it was run: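 Percent growth at each of the five concentrations of the 48 h continuous-exposure NCI SRB screen. Drug stocks were in DMSO at 400× the top final concentration and diluted in medium with gentamicin. Growth was calculated as [(Ti-Tz)/(C-Tz)]×100 when Ti ≥ Tz, or [(Ti-Tz)/Tz]×100 when Ti < Tz. Tz plates were fixed at drug addition; untreated wells served as control. Absorbance was read at 515 nm.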

[18] = tested on: PC-3; experiment: Growth inhibition of human PC3 cells assessed as cell growth at 10 '-7 M after 48 hrs by sulforhodamine B assay; details: PC-3, 48 h, read-out: Activity
[19] = tested on: HT-29; experiment: Growth inhibition of human HT-29 cells after 48 hrs by sulforhodamine B assay; details: HT-29, 48 h
How it was run: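 NCI 60-cell-line five-dose screen. Cells were plated at 5,000–40,000/well by doubling time and grown 24 h at 37 °C, 5% CO2. Time-zero plates were TCA-fixed. Drug from DMSO stock was tested at 0.01, 0.1, 1, 10 and 100 µM final for 48 h continuous exposure. Read-out was SRB at 515 nm. GI50 is the concentration giving 50% reduction in net protein increase versus untreated control.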

[20] = tested on: OVCAR-8; experiment: Growth inhibition of human OVCAR8 cells assessed as cell growth at 10 '-8 M after 48 hrs by sulforhodamine B assay; details: OVCAR-8, 48 h, read-out: Activity
[21] = tested on: MOLT-4; experiment: Growth inhibition of human MOLT4 cells assessed as cell growth at 10 '-5 M after 48 hrs by sulforhodamine B assay; details: MOLT-4, 48 h, read-out: Activity
[22] = tested on: SK-OV-3; experiment: Growth inhibition of human SKOV3 cells assessed as growth inhibition at 10 uM after 48 hrs by sulforhodamine B assay; details: SK-OV-3, 48 h, read-out: GI
[23] = Growth inhibition of human NCI-ADR-RES cells assessed as cell growth at 10 '-7 M after 48 hrs by sulforhodamine B assay; details: read-out: Activity
[24] = tested on: OVCAR-3; experiment: Growth inhibition of human OVCAR3 cells after 48 hrs by sulforhodamine B assay; details: OVCAR-3, 48 h, read-out: LD50 (the source's name)
[25] = tested on: RXF 393; experiment: Growth inhibition of human RXF393 cells assessed as growth inhibition at 10 uM after 48 hrs by sulforhodamine B assay; details: RXF 393, 48 h, read-out: GI
[26] = tested on: DU-145; experiment: Growth inhibition of human DU145 cells assessed as cell growth at 10 '-8 M after 48 hrs by sulforhodamine B assay; details: DU-145, 48 h, read-out: Activity
[27] = tested on: U-251; experiment: Growth inhibition of human U251 cells assessed as cell growth at 10 '-6 M after 48 hrs by sulforhodamine B assay; details: U-251, 48 h, read-out: Activity
[28] = tested on: IGROV-1; experiment: Growth inhibition of human IGROV1 cells assessed as growth inhibition at 10 uM after 48 hrs by sulforhodamine B assay; details: IGROV-1, 48 h, read-out: GI
[29] = tested on: MCF7; experiment: Growth inhibition of human MCF7 cells assessed as cell growth at 10 '-4 M after 48 hrs by sulforhodamine B assay; details: MCF7, 48 h, read-out: Activity
[30] = tested on: HT-29; experiment: Growth inhibition of human HT-29 cells assessed as cell growth at 10 '-7 M after 48 hrs by sulforhodamine B assay; details: HT-29, 48 h, read-out: Activity
[31] = tested on: SNB-75; experiment: Growth inhibition of human SNB75 cells assessed as cell growth at 10 '-7 M after 48 hrs by sulforhodamine B assay; details: SNB-75, 48 h, read-out: Activity
[32] = read-out: LD50 (the source's name)

Cc1nn(-c2ccc(Cl)cc2)c(=O)n1CCN1CCOCC1
growth at 10 µM [1]: 69%

Cc1cc(=O)oc2cc(OCCn3c(C)nn(-c4ccc(Cl)cc4)c3=O)ccc12
growth at 10 µM [2]: -27% | inhibition of growth at 10 µM [3]: 68.6% | growth at 1 µM [4]: 88% | inhibition of growth at 10 µM [5]: 43.3% | GI50 [6]: 5.54 µM | TGI [6]: > 1 µM | CC50 [6, 32]: > 1 µM | growth at 10 µM [7]: 14% | growth at 0.01 µM [8]: 95% | growth at 10 µM [9]: 48% | growth at 1 µM [10]: 96% | growth at 100 µM [11]: 25% | growth at 1 µM [12]: 87% | growth at 100 µM [13]: 36% | growth at 10 µM [14]: 24% | growth at 100 µM [15]: -26% | growth at 10 µM [16]: 31% | growth at 0.1 µM [17]: 76% | growth at 0.1 µM [18]: 90% | GI50 [19]: 3.82 µM | TGI [19]: > 1 µM | CC50 [19, 32]: > 1 µM | growth at 0.01 µM [20]: 95% | growth at 10 µM [21]: 26% | inhibition of growth at 10 µM [22]: 58.9% | growth at 0.1 µM [23]: 96% | CC50 [24]: > 1 µM | inhibition of growth at 10 µM [25]: 62.6% | growth at 0.01 µM [26]: 111% | growth at 1 µM [27]: 87% | inhibition of growth at 10 µM [28]: 40.3% | growth at 100 µM [29]: 21% | growth at 0.1 µM [30]: 106% | growth at 0.1 µM [31]: 79%

Reference: ChEMBL document CHEMBL2346664, “Synthesis, characterization and in vitro anticancer evaluation of novel 1,2,4-triazolin-3-one derivatives” (2013)
